In general, T/C refers to the result in the treated group divided by that in the control group, in per cent.

Calls of active or inactive are those of the source. No cut-off for these calls is given here.

Experimental findings from ChEMBL document CHEMBL1126317, “2-(aminoalkyl)-5-nitropyrazolo[3,4,5-kl]acridines, a new class of anticancer agents” (1992) are described below.

Assay [1] has as its system L1210. The experiment in a line: In vitro antitumor activity against L1210 leukemia cell line. The format is functional. Conditions: Mus musculus, read-out: ID50 (the source's name).
Assay [2] deals with Mus musculus. Description: In vivo antitumor activity of the compound(ip, 50 mg/kg for 5 days) against CD2F1 mice implanted intraperitoneally with P388 leukemia cells; Day 30 survivors=3/6. Particulars: route intraperitoneal. The format is functional.
In assay [3] the test system is Mus musculus. Description: In vivo antitumor activity of the compound(ip, 50 mg/kg for 5 days) against CD2F1 mice implanted intraperitoneally with P388 leukemia cells. It is filed as functional. Conditions: route intraperitoneal.
In assay [4] the test system is Mus musculus. The experiment in a line: In vivo antitumor activity of the compound(ip, 50 mg/kg for 5 days) against CD2F1 mice implanted intraperitoneally with P388 leukemia cells; Day 30 survivors=1/6. The format is functional. Conditions: route intraperitoneal.
Assay [5] in a line: Ratio of the ID50's showing antitumor activity against HCT-8 and L1210 leukemia cell lines. It is filed as functional. In outline:
(§1)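 Ratio taken as ID50 in HCT-8 cells divided by ID50 in L1210 cells, both ID50s expressed as molar concentrations.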

For assay [6], the system named is HCT-8. The experiment in a line: In vitro antitumor activity against HCT-8 colon cancer cell line. It is filed as functional. Conditions: Homo sapiens, read-out: ID50 (the source's name).
For assay [7], the system named is Mus musculus. The experiment in a line: In vivo antitumor activity of the compound(ip, 3.12 mg/kg for 5 days) against CD2F1 mice implanted intraperitoneally with P388 leukemia cells. Conditions: route intraperitoneal. The format is functional.
The subject of assay [8] is Mus musculus. The experiment in a line: In vivo antitumor activity of the compound(ip, 3.12 mg/kg for 5 days) against CD2F1 mice implanted intraperitoneally with P388 leukemia cells; Day 30 survivors=1/6. The format is functional. Conditions: route intraperitoneal.
The subject of assay [9] is Mus musculus. Description: In vivo antitumor activity of the compound(ip, 200 mg/kg for 5 days) against CD2F1 mice implanted intraperitoneally with P388 leukemia cells. The format is functional. Conditions: route intraperitoneal.
The test system of assay [10] is Mus musculus. Description: In vivo antitumor activity of the compound(ip, 3 mg/kg for 5 days) against CD2F1 mice implanted intraperitoneally with P388 leukemia cells. The format is functional. Conditions: route intraperitoneal.
Assay [11] relates to Mus musculus. Description: In vivo antitumor activity of the compound(ip, 6.25 mg/kg for 5 days) against CD2F1 mice implanted intraperitoneally with P388 leukemia cells; Day 30 survivors=6/6. It is filed as functional. Conditions: route intraperitoneal.
Assay [12] relates to Mus musculus. Description: In vivo antitumor activity of the compound(ip, 6.25 mg/kg for 5 days) against CD2F1 mice implanted intraperitoneally with P388 leukemia cells. It is filed as functional. Particulars: route intraperitoneal.
Assay [13] deals with Mus musculus. The experiment in a line: In vivo antitumor activity of the compound(ip, 25 mg/kg for 5 days) against CD2F1 mice implanted intraperitoneally with P388 leukemia cells. Conditions: route intraperitoneal.
Assay [14] deals with Mus musculus. Description: In vivo antitumor activity of the compound(ip, 25 mg/kg for 5 days) against CD2F1 mice implanted intraperitoneally with P388 leukemia cells; Day 30 survivors=1/6. Conditions: route intraperitoneal.
Assay [15] deals with Mus musculus. Description: In vivo antitumor activity of the compound(ip, 12.5 mg/kg for 5 days) against CD2F1 mice implanted intraperitoneally with P388 leukemia cells. It is filed as functional. Conditions: route intraperitoneal.
The test system of assay [16] is Mus musculus. Description: In vivo antitumor activity of the compound(ip, 12.5 mg/kg for 5 days) against CD2F1 mice implanted intraperitoneally with P388 leukemia cells; Day 30 survivors=2/6. It is filed as functional. Conditions: route intraperitoneal.
The subject of assay [17] is Mus musculus. Description: In vivo antitumor activity of the compound(ip, 12.5 mg/kg for 5 days) against CD2F1 mice implanted intraperitoneally with P388 leukemia cells; Day 30 survivors=3/6. It is filed as functional. Particulars: route intraperitoneal.
For assay [18], the system named is L1210. Description: In vitro antitumor activity against L1210 leukemia cell line; IA= Inactive. It is filed as functional, cell-based. Particulars: Mus musculus.
Assay [19] deals with HCT-8. Description: In vitro antitumor activity against HCT-8 human colon line; IA= Inactive. It is filed as functional, cell-based.
The test system of assay [20] is Mus musculus. The experiment in a line: In vivo antitumor activity of the compound(ip, 3.13 mg/kg for 5 days) against CD2F1 mice implanted intraperitoneally with P388 leukemia cells. Conditions: route intraperitoneal. The format is functional.
Assay [21] in a line: Ratio of the ID50's showing antitumor activity against HCT-8 and L1210 leukemia cell lines. The format is functional. A digest of the protocol: as §1
In assay [22] the test system is Mus musculus. Description: In vivo antitumor activity of the compound(ip, 25 mg/kg for 5 days) against CD2F1 mice implanted intraperitoneally with P388 leukemia cells. It is filed as functional. Conditions: route intraperitoneal.
Assay [23] deals with Mus musculus. The experiment in a line: In vivo antitumor activity of the compound(ip, 6.25 mg/kg for 5 days) against CD2F1 mice implanted intraperitoneally with P388 leukemia cells; Day 30 survivors=5/6. The format is functional. Particulars: route intraperitoneal.
Assay [24] relates to Mus musculus. Description: In vivo antitumor activity of the compound(ip, 3.12 mg/kg for 5 days) against CD2F1 mice implanted intraperitoneally with P388 leukemia cells; Day 30 survivors=4/6. Particulars: route intraperitoneal. The format is functional.
The test system of assay [25] is Mus musculus. Description: In vivo antitumor activity of the compound(ip, 6 mg/kg for 5 days) against CD2F1 mice implanted intraperitoneally with P388 leukemia cells; Day 30 survivors=1/6. Conditions: route intraperitoneal. The format is functional.
Assay [26] has as its system Mus musculus. The experiment in a line: In vivo antitumor activity of the compound(ip, 6 mg/kg for 5 days) against CD2F1 mice implanted intraperitoneally with P388 leukemia cells. The format is functional. Conditions: route intraperitoneal.
The subject of assay [27] is Mus musculus. Description: In vivo antitumor activity of the compound(ip, 25 mg/kg for 5 days) against CD2F1 mice implanted intraperitoneally with P388 leukemia cells; Day 30 survivors=1/6. Particulars: route intraperitoneal. It is filed as functional.

For the molecule `COc1ccc2c(c1)-c1nn(CCN(C)C)c3ccc([N+](=O)[O-])c(c13)N2.CS(=O)(=O)O`, the IC50 in the assay on L1210 [1] was 400 nM. Besides, the Activity with Mus musculus [2] is listed as 3.
In the case of `CCNCCN1Nc2c3cc(OC)ccc3nc3c([N+](=O)[O-])ccc1c23.CS(=O)(=O)O`, the T/C in the assay with Mus musculus [3] stood at 240%. Also, the Activity in the assay on Mus musculus [4] is listed as 1. Further, the IC50 in the assay on L1210 [1] was 210 nM; with HCT-8 [6], 120 nM. Besides, the Ratio in assay [5] is recorded as 0.57.
`CC(=O)Oc1ccc2c(c1)-c1nn(CCN3CCCC3)c3ccc([N+](=O)[O-])c(c13)N2.CS(=O)(=O)O` had a T/C in the assay on Mus musculus [7] of 236%. The Activity in the assay with Mus musculus [8] was found to be 1. In the assay on L1210 [1], the IC50 was found to be 2.2 nM.
`CCN(CC)CCN1Nc2c3c(O)cccc3nc3c([N+](=O)[O-])ccc1c23.CS(=O)(=O)O`: in the assay on L1210 [1], the IC50 stood at 600 nM. In the assay on Mus musculus [9], the T/C is reported as 117%.
`CCN(CC)CCN1Nc2c3cc(O)ccc3nc3c([N+](=O)[O-])ccc1c23.CS(=O)(=O)O`: the results for the IC50 in the assay with L1210 [1] and in the assay on HCT-8 [6] were 2 nM and 13 nM, respectively. The Ratio in assay [5] turned out to be 6.5. Besides, the T/C with Mus musculus [10] stood at 180%.
Consider `CS(=O)(=O)O.O=[N+]([O-])c1ccc2c3c(c4cc(O)ccc4nc13)NN2CCNCCO`, for which the IC50 in the assay with L1210 [1] came out at 4.8 nM. In the assay on Mus musculus [11], this molecule yielded an Activity of 6. This molecule also gave a T/C in the assay on Mus musculus [12] of 275%.
Turning to `C=CCOc1ccc2nc3c([N+](=O)[O-])ccc4c3c(c2c1)NN4CCN(CC)CC.CS(=O)(=O)O`, the T/C with Mus musculus [13] turned out to be 258%. For the same molecule, the IC50 in the assay on L1210 [1] was determined as 580 nM. Also, the Activity in the assay on Mus musculus [14] amounted to 1.
With `CCN(CC)CCN1Nc2c3cc(O[Si](C)(C)C(C)(C)C)ccc3nc3c([N+](=O)[O-])ccc1c23.CS(=O)(=O)O`, in the assay on Mus musculus [15], the T/C is given as 228%. Also, the IC50 in the assay on L1210 [1] is 1.7 nM. In the assay with Mus musculus [16], the Activity is reported as 2.
Turning to `CCN(CC)CCN1Nc2c3c(Cl)c(OC)ccc3nc3c([N+](=O)[O-])ccc1c23.CS(=O)(=O)O`, in the assay with Mus musculus [15], the T/C is 230%. Besides, in the assay with Mus musculus [17], the Activity came out at 3. In addition, the IC50 with L1210 [1] amounted to 61 nM.
Take `COc1ccc2c(c1)-c1nn(CCCl)c3ccc([N+](=O)[O-])c(c13)N2`: the ID50 entry with L1210 [18] and in the assay on HCT-8 [19] was “inactive” in each case.
The molecule `CCOC(=O)Oc1ccc2c(c1)-c1nn(CCN(CC)CC)c3ccc([N+](=O)[O-])c(c13)N2.CS(=O)(=O)O` had a T/C in the assay on Mus musculus [20] of 243%.
`CCN(CC)CCN1Nc2c3cc(OC)ccc3nc3c([N+](=O)[O-])ccc1c23.CS(=O)(=O)O`: the IC50 worked out at 470 nM in the assay with L1210 [1] and 120 nM with HCT-8 [6]. Also, the Ratio in assay [21] is 0.26. Further, the T/C in the assay on Mus musculus [22] is given as 242%.
Molecule `CCN(CC)CCN1Nc2c3cc(OC(=O)C(C)(C)C)ccc3nc3c([N+](=O)[O-])ccc1c23.CS(=O)(=O)O` displayed an Activity with Mus musculus [23] of 5. For the same molecule, the IC50 in the assay on L1210 [1] stood at 1 nM; in the assay on HCT-8 [6] it was 9.7 nM. Also, the Ratio in [5] was found to be 0.97. Also, in the assay with Mus musculus [12], the T/C is 283%.
Turning to `CCN(CC)CCN1Nc2c3cc(OC(C)=O)ccc3nc3c([N+](=O)[O-])ccc1c23.CS(=O)(=O)O`, in the assay on Mus musculus [7], the T/C amounted to 283%. The IC50 with L1210 [1] is 3.8 nM; with HCT-8 [6] it was 5.3 nM. This molecule also came in with an Activity in the assay on Mus musculus [24] of 4. In addition, the Ratio in [5] amounted to 1.4.
The molecule `CCN(CC)CCN1Nc2c3c(Cl)c(O)ccc3nc3c([N+](=O)[O-])ccc1c23.CS(=O)(=O)O` came in with an Activity with Mus musculus [25] of 1. Besides, the IC50 with L1210 [1] is 0.39 nM. In addition, in the assay on Mus musculus [26], the T/C is given as 196%.
For the molecule `CCN(CC)CCN1Nc2c3cc(N(C)C)ccc3nc3c([N+](=O)[O-])ccc1c23.CS(=O)(=O)O`, the IC50 with L1210 [1] came to 900 nM. Further, the Activity in the assay with Mus musculus [27] is listed as 1. In addition, the T/C in the assay on Mus musculus [22] was determined as 178%.
